From paper PMC8349901 (Journal of Peptide Science, 2021)
Non-standard residues stand in square brackets, D forms with d. Residues, ends and D or L forms follow the SMILES beside them. Bip = N[C@@H](Cc1ccc(-c2ccccc2)cc1)C(=O)O

Key:
[1] = amino acid; glycine defined as 0; higher π = more hydrophobic; cited from earlier work
[2] = Negative-stain TEM of self-assembled nanoribbon morphology; assay type: physicochemical; conditions: 0.2 mM peptide, 5% HFIP/water, average of at least 100 measurements; for Nanoribbon width: pH 3–4, room temperature
Method in brief: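 Peptide, quantified by HPLC peak area against amino-acid-analysis-calibrated curves, dissolved in HFIP and diluted with water to 0.2 mM (5% HFIP, pH 3–4 from residual TFA). Vortexed 1 min, sonicated 5 min. Assembled sample applied to carbon-coated copper grids for 30 s, blotted, stained 2 min with 5% uranyl acetate, and water-washed. Imaged at 80 kV. Dimensions averaged over ≥100 distinct fibrils.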

[3] = Self-assembly kinetics by circular dichroism over 24 h; assay type: physicochemical; conditions: CD at 0, 1, 2, 4, 12, 24 h; 0.2 mM peptide, 5% HFIP/water, 25°C
Method in brief: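 Lyophilized peptide, quantified by 215-nm HPLC calibration tied to amino acid analysis, was dissolved in HFIP, then water was added (pH 3–4 from residual TFA). Solutions were vortexed for 1 min and sonicated for 5 min. Spectra were scanned from 260 to 190 nm in a 0.1-mm quartz cell with 1.0-nm step, 1.0-nm bandwidth and 3 s per step, starting immediately after preparation.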

Row | Compound | partition coefficient (π) between octanol and water relative to glycine [1] | Nanoribbon width [2] | Helical pitch ([2]; left-handed helical nanoribbons) | evolution of CD signal over 24 h (self-assembly kinetics) [3]
1 | N[C@@H](CCc1ccccc1)C(=O)O [Hph, homophenylalanine] | 2.10 |  |  | 
2 | CC(=O)N[C@@H](Cc1ccccc1)C(=O)N[C@@H](CCCCN)C(=O)N[C@@H](Cc1ccccc1)C(=O)N[C@@H](CCC(=O)O)C(=O)N[C@@H](Cc1ccccc1)C(=O)N[C@@H](CCCCN)C(=O)N[C@@H](Cc1ccccc1)C(=O)N[C@@H](CCC(=O)O)C(N)=O [Peptide 1, Ac‐(FKFE)2‐NH2] |  | 8.8 ± 0.8 nm | 19.1 ± 1.3 nm | 
3 | CC(=O)N[C@@H](Cc1c[nH]c2ccccc12)C(=O)N[C@@H](CCCCN)C(=O)N[C@@H](Cc1c[nH]c2ccccc12)C(=O)N[C@@H](CCC(=O)O)C(=O)N[C@@H](Cc1c[nH]c2ccccc12)C(=O)N[C@@H](CCCCN)C(=O)N[C@@H](Cc1c[nH]c2ccccc12)C(=O)N[C@@H](CCC(=O)O)C(N)=O [Peptide 3, Ac‐(WKWE)2‐NH2] (Ac-WKWEWKWE-NH2) |  | 7.3 ± 1.6 nm |  | occurring over 24 h
4 | CC(=O)N[C@@H](Cc1ccc(-c2ccccc2)cc1)C(=O)N[C@@H](CCCCN)C(=O)N[C@@H](Cc1ccc(-c2ccccc2)cc1)C(=O)N[C@@H](CCC(=O)O)C(=O)N[C@@H](Cc1ccc(-c2ccccc2)cc1)C(=O)N[C@@H](CCCCN)C(=O)N[C@@H](Cc1ccc(-c2ccccc2)cc1)C(=O)N[C@@H](CCC(=O)O)C(N)=O [Peptide 6, Ac‐(BipKBipE)2‐NH2] (Ac-[Bip]K[Bip]E[Bip]K[Bip]E-NH2) |  | 5.5 ± 0.9 nm |  | no effect on evolution of signal intensity over time
5 | CC(=O)N[C@@H](Cc1ccc(-c2ccccc2)cc1)C(=O)N[C@@H](CCCCN)C(=O)N[C@@H](Cc1ccccc1)C(=O)N[C@@H](CCC(=O)O)C(=O)N[C@@H](Cc1ccccc1)C(=O)N[C@@H](CCCCN)C(=O)N[C@@H](Cc1ccccc1)C(=O)N[C@@H](CCC(=O)O)C(N)=O [Peptide 9, Ac‐BipKFEFKFE‐NH2] (Ac-[Bip]KFEFKFE-NH2) |  | 2.9 ± 0.5 nm |  | intensified dramatically over 24 h
6 | N[C@@H](Cc1ccccc1)C(=O)O [Phe, phenylalanine] | 1.79 |  |  | 
7 | N[C@@H](Cc1c[nH]c2ccccc12)C(=O)O [Trp, tryptophan] | 2.25 |  |  | 
